Test results: ChEMBL document CHEMBL4477209, “Indole-2-carboxamide-based MmpL3 Inhibitors Show Exceptional Antitubercular Activity in an Animal Model of Tuberculosis Infection” (J Med Chem, 2016)
≈ marks a conversion by molar mass, not a printed value. Calls of active or inactive are those of the source. The rule behind the calls is not given here.

Legend:
[1] = tested on: Mycobacterium tuberculosis H37Rv; assay: Inhibition of MmpL3 in clinical isolates of drug sensitive Mycobacterium tuberculosis H37Rv after 7 to 14 days by alamar blue assay
[2] = tested on: Mycobacterium tuberculosis; assay: Inhibition of MmpL3 in clinical isolates of drug sensitive Mycobacterium tuberculosis V4207 after 7 to 14 days by alamar blue assay
[3] = tested on: Mycobacterium tuberculosis; assay: Antimycobacterial activity against Mycobacterium tuberculosis H37Rv grown on serum isolated from 100 mg/kg, po treated BALB/c mouse for 30 to 120 mins assessed as reduction in bacterial growth followed by bacterial addition incubated for 7 days by alamar blue reagent based serum inhibition titration assay; format: functional, organism-based
Outline: (§1)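 Six-week-old female BALB/c mice (20 g) given one oral dose as suspension in 0.5% CMC in water; isoniazid 10 mg/kg as positive control, vehicle as negative. Serum collected at 30, 60 and 120 min, pooled from three mice per time point, 2-fold serially diluted. 10^4 CFU H37Rv added per well, 7 days at 37 °C. alamarBlue added for 16−18 h, fluorescence read at Ex544/Em590 and plotted against serum titration.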

Vero = assay: Cytotoxicity against african green monkey Vero cells; format: cell-based; conditions: Chlorocebus sabaeus
[4] = Selectivity index, ratio of IC50 for african green monkey Vero cells to MIC for clinical isolates of Mycobacterium tuberculosis; format: toxicity; conditions: read-out: Selectivity Index
[5] = Oral bioavailability in BALB/c mouse at 100 mg/kg administered for 30 to 120 mins followed by Mycobacterium tuberculosis H37Rv addition to compound treated serum incubated for 7 days by alamar blue reagent based serum inhibition titration assay; format: ADME, organism-based; conditions: in vivo; outline: as §1
[6] = Oral bioavailability in BALB/c mouse at 100 mg/kg administered as single dose for 30 to 120 mins followed by Mycobacterium tuberculosis H37Rv addition to compound treated serum incubated for 7 days by alamar blue reagent based serum inhibition titration assay; format: ADME, organism-based; conditions: in vivo; outline: as §1
[7] = tested on: Mycobacterium tuberculosis; assay: Antimycobacterial activity against Mycobacterium tuberculosis H37Rv grown on serum of 100 mg/kg, po treated BALB/c mouse for 30 to 120 mins assessed as reduction in bacterial growth followed by bacterial addition incubated for 7 days by alamar blue reagent based serum inhibition titration assay; format: functional, organism-based; outline: as §1
[8] = Tmax in BALB/c mouse lung at 100 mg/kg administered via oral gavage after 0.25 to 24 hrs by LC-MS analysis; format: ADME, organism-based
Outline: (§2)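 Female BALB/c mice (20 g) got a single 100 mg/kg oral gavage dose. Three animals were sacrificed per time point at 0, 0.25, 0.5, 1, 2, 4, 8 and 24 h. Cardiac blood was spun at 12 000g, 4 °C for plasma. Lungs were bead-beaten in water and the supernatant taken. Both matrices were quantified by LC-MS/MS with an indole-2-carboxamide internal standard. Parameters came from noncompartmental analysis.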

[9] = Mean residence time (last) in BALB/c mouse lung at 100 mg/kg administered via oral gavage by LC-MS analysis; format: ADME, organism-based
Outline: (§3)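 Female BALB/c mice (20 g), single oral gavage dose of 100 mg/kg. Cardiac blood and lungs taken at 0, 0.25, 0.5, 1, 2, 4, 8 and 24 h (n = 3 per time point). Plasma separated by centrifugation; lungs bead-beaten in water and supernatant recovered. Drug quantified by LC-MS/MS against an indole-2-carboxamide internal standard. Parameters derived by noncompartmental analysis.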

[10] = tested on: Mycobacterium tuberculosis; assay: Antimycobacterial activity against Mycobacterium tuberculosis H37Rv infected in BALB/c mouse model assessed as protection against mouse mortality at 12.5 to 100 mg/kg administered daily via oral gavage for 5 days per week measured after 14 to 28 days post dosage; format: functional, organism-based
[11] = tested on: Mycobacterium tuberculosis; assay: Antimycobacterial activity against Mycobacterium tuberculosis H37Rv infected in BALB/c mouse model assessed as reduction in CFU counts in lung at 100 mg/kg administered daily via oral gavage for 5 days per week measured after 14 days post dosage relative to control; format: functional
Outline: (§4)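 Female BALB/c mice, 4-6 weeks old, aerosol-infected with H37Rv (about 10^3 CFU); five mice taken on day 1 for lung implantation CFU. From day 1, 12.5, 25, 50 or 100 mg/kg in 0.5% carboxymethylcellulose by daily oral gavage, 5 days/week. Ethambutol 100 mg/kg as positive control, untreated infected mice as negative, 5 mice per group. Lung homogenates plated on 7H11 selective agar on days 14 and 28.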

[12] = AUClast in BALB/c mouse plasma at 100 mg/kg administered via oral gavage after 0.25 to 24 hrs by LC-MS analysis; format: ADME, organism-based; parameters: dose 100 mg/kg, time 0.25-24 hr, route oral; outline: as §3
[13] = Cmax in BALB/c mouse lung at 100 mg/kg administered via oral gavage after 0.25 to 24 hrs by LC-MS analysis; format: ADME, organism-based; parameters: dose 100 mg/kg, route oral; outline: as §3
[14] = Cmax in BALB/c mouse plasma at 100 mg/kg administered via oral gavage after 0.25 to 24 hrs by LC-MS analysis; format: ADME, organism-based; parameters: dose 100 mg/kg, route oral; outline: as §3
[15] = tested on: Mycobacterium tuberculosis; assay: Antimycobacterial activity against Mycobacterium tuberculosis H37Rv infected in BALB/c mouse model assessed as reduction in CFU counts in lung at 100 mg/kg administered daily via oral gavage for 5 days per week measured after 28 days post dosage relative to control; format: functional; outline: as §4
[16] = AUClast in BALB/c mouse lung at 100 mg/kg administered via oral gavage after 0.25 to 24 hrs by LC-MS analysis; format: ADME, organism-based; conditions: in vivo; outline: as §3
[17] = AUMClast in BALB/c mouse plasma at 100 mg/kg administered via oral gavage after 0.25 to 24 hrs by LC-MS analysis; format: ADME, organism-based; conditions: in vivo; outline: as §3
[18] = AUMClast in BALB/c mouse lung at 100 mg/kg administered via oral gavage after 0.25 to 24 hrs by LC-MS analysis; format: ADME, organism-based; conditions: in vivo; outline: as §3
[19] = Mean residence time (last) in BALB/c mouse plasma at 100 mg/kg administered via oral gavage by LC-MS analysis; format: ADME, organism-based; outline: as §3
[20] = Tmax in BALB/c mouse plasma at 100 mg/kg administered via oral gavage after 0.25 to 24 hrs by LC-MS analysis; format: ADME, organism-based; outline: as §2
[21] = tested on: Mycobacterium tuberculosis; assay: Antimycobacterial activity against Mycobacterium tuberculosis H37Rv infected in BALB/c mouse model assessed as reduction in CFU counts in lung at 200 mg/kg administered daily via oral gavage for 5 days per week measured after 28 days post dosage relative to control; format: functional
Outline: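 Bactericidal-dose model in aerosol-infected BALB/c mice given 25, 50, 100 or 200 mg/kg orally in 0.5% carboxymethylcellulose in water for 4 weeks. Lung CFU compared with the count at treatment initiation; survival also recorded.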

| Compound | MIC90 [1] | further results |
| --- | --- | --- |
| C[C@@H]1[C@@H](NC(=O)c2cc3c(Cl)cc(Cl)cc3[nH]2)C[C@H]2C[C@@H]1C2(C)C | 0.086 µM (≈ 0.0314 µg/mL) | – |
| CC1(C)[C@@H]2CC[C@@H](CNC(=O)c3cc4c(Cl)cc(Cl)cc4[nH]3)[C@H]1C2 | 175 µM (≈ 63.9 µg/mL) | – |
| CN1C2CCCC1CC(NC(=O)c1cc3c(Cl)cc(Cl)cc3[nH]1)C2 (stereo unspecified) | 10.9 µM (≈ 3.99 µg/mL) | – |
| Cc1ccc2cc(C(=O)NC3CCCCCCC3)[nH]c2c1 | 0.11 µM (≈ 0.0313 µg/mL) | – |
| O=C(NC1Cc2ccccc2C1)c1cc2c(F)cc(F)cc2[nH]1 | 102 µM (≈ 31.9 µg/mL) | – |
| CC(C)=CCC/C(C)=C/CNC(=O)c1cc2c(Cl)cc(Cl)cc2[nH]1 | 11 µM (≈ 4.02 µg/mL) | – |
| Cc1cccc2[nH]c(C(=O)NC3CCCCCCC3)cc12 | 0.11 µM (≈ 0.0313 µg/mL) | – |
| Cc1cc(C)c2[nH]c(C(=O)NC3CCCCCCC3)cc2c1 | 0.21 µM (≈ 0.0627 µg/mL) | – |
| Cc1cccc2[nH]c(C(=O)NC3CCCCCC3)cc12 | 0.93 µM (≈ 0.251 µg/mL) | – |
| COc1cc(OC)c2cc(C(=O)NC3CCCCCCC3)[nH]c2c1 | 0.19 µM (≈ 0.0628 µg/mL) | – |
| C[C@@H]1[C@H]2C[C@@H](C[C@H]1NC(=O)c1cc3c(Cl)cc(Cl)cc3[nH]1)C2(C)C | 0.021 µM (≈ 0.00767 µg/mL) | MIC [2]: 43 µM (≈ 15.7 µg/mL); Activity [3]: Active; IC50 (Vero): 43.8 µM; selectivity ratio [4]: 2080; Drug uptake [5]: Active |
| Nc1ccc2[nH]c(C(=O)NC3CCCCCCC3)cc2c1 | 80 µM (≈ 22.8 µg/mL) | – |
| O=C(NC12CC3CC(CC(C3)C1)C2)c1cc2ccc(Br)cc2[nH]1 | 0.042 µM (≈ 0.0157 µg/mL) | – |
| Cc1ccc2[nH]c(C(=O)NC3CCCCCC3)cc2c1 | 7.4 µM (≈ 2 µg/mL) | – |
| Cc1cc(C)c2cc(CNC3CCCCCCC3)[nH]c2c1 | 0.31 µM (≈ 0.0882 µg/mL) | – |
| Cc1cccc2cc(C(=O)NC3CCCCCC3)[nH]c12 | 30 µM (≈ 8.11 µg/mL) | – |
| Cc1ccc2[nH]c(C(=O)NC3CCCCCCC3)cc2c1 | 0.88 µM (≈ 0.25 µg/mL) | – |
| COc1cc(OC)c2cc(C(=O)NC3CCCCCC3)[nH]c2c1 | 3.2 µM (≈ 1.01 µg/mL) | – |
| O=C(NC12CC3CC(CC(C3)C1)C2)c1cc2c(Cl)cc(Cl)cc2[nH]1 | 0.011 µM (≈ 0.004 µg/mL) | Drug uptake [6]: Not Active; Activity [7]: inactive |
| CCCCCCCNC(=O)c1cc2c(Cl)cc(Cl)cc2[nH]1 | > 300 µM | – |

| Compound | MIC90 [1] | further results |
| --- | --- | --- |
| Cc1cccc2cc(C(=O)NC3CCCCCCC3)[nH]c12 | 3.5 µM (≈ 0.995 µg/mL) | – |
| Cc1cc(C)c2cc(C(=O)NC3CCCCCCC3)[nH]c2c1 | 0.013 µM (≈ 0.00388 µg/mL) | – |
| Cc1cc(C)c2cc(CNC(=O)C3CCCCCC3)[nH]c2c1 | 54 µM (≈ 16.1 µg/mL) | – |
| CC1(C)CCC(NC(=O)c2cc3c(Cl)cc(Cl)cc3[nH]2)CC1 | – | Tmax [8]: 2 h; Drug uptake [6]: Active; MRT last [9]: 8.3 h; Activity [10]: Active; Activity [11]: 0.45 log10CFU; AUC(0-t) [12]: 5620 ng·h/mL; Cmax [13]: 1300 ng/g; Cmax [14]: 670 ng/mL; Activity [15]: 1.08 log10CFU; AUClast [16]: 18.1 µg·h/g; Activity [7]: Active; AUMClast [17]: 36.4 hr.hr.ug/ml; AUMClast [18]: 150 hr2.ug/g; MRT last [19]: 6.47 h; Tmax [20]: 2 h; Activity [21]: inactive |
| O=C(N[C@@H]1C[C@H]2CC[C@@H]1C2)c1cc2c(Cl)cc(Cl)cc2[nH]1 (relative stereo) | 0.39 µM (≈ 0.126 µg/mL) | – |
| C[C@@H](NC(=O)c1cc2c(F)cc(F)cc2[nH]1)C1CCCCC1 | 13 µM (≈ 3.98 µg/mL) | – |
| CC(C)=CCC/C(C)=C/CNC(=O)c1cc2c(F)cc(F)cc2[nH]1 | > 192 µM | – |
| C[C@@H]1[C@@H](NC(=O)c2cc3c(F)cc(F)cc3[nH]2)C[C@H]2C[C@@H]1C2(C)C | 0.19 µM (≈ 0.0632 µg/mL) | – |
| Cc1cc(C)c2[nH]c(C(=O)NC3CCCCCC3)cc2c1 | 3.5 µM (≈ 0.995 µg/mL) | – |
| CCCCCCCCNC(=O)c1cc2c(Cl)cc(Cl)cc2[nH]1 | > 300 µM | – |
| Nc1cccc2[nH]c(C(=O)NC3CCCCCCC3)cc12 | 20 µM (≈ 5.71 µg/mL) | – |
| O=C(NC1CCCCCCC1)c1cc2c(Cl)cc(Cl)cc2[nH]1 | 0.011 µM (≈ 0.00373 µg/mL) | MIC [2]: 11 µM (≈ 3.73 µg/mL); Activity [3]: Active; IC50 (Vero): 23.5 to 47 µM; selectivity ratio [4]: 2140 to 4270; Drug uptake [5]: Active |
| O=C(NC1CCCCCCC1)c1cc2ccc(Br)cc2[nH]1 | 0.09 µM (≈ 0.0314 µg/mL) | – |
| C[C@@H]1[C@H]2C[C@@H](C[C@H]1NC(=O)c1cc3ccc(Br)cc3[nH]1)C2(C)C | 0.01 µM (≈ 0.00375 µg/mL) | – |
| O=C(Nc1nc2ccc(OC(F)(F)F)cc2s1)C1CCCCCC1 | > 300 µM | – |
| O=C(NC1CCC2(CCCCC2)CC1)c1cc2c(Cl)cc(Cl)cc2[nH]1 | 0.005 µM (≈ 0.0019 µg/mL) | Drug uptake [6]: Not Active; Activity [7]: inactive |
| CC1(C)[C@H]2CC[C@@]1(C)[C@H](NC(=O)c1cc3c(Cl)cc(Cl)cc3[nH]1)C2 | 0.043 µM (≈ 0.0157 µg/mL) | – |
| O=C(NC1CCC2(CCCCC2)CC1)c1cc2c(F)cc(F)cc2[nH]1 | 0.003 µM (≈ 0.00104 µg/mL) | Drug uptake [6]: Not Active; Activity [7]: inactive |
| O=C(NC1Cc2ccccc2C1)c1cc2c(Cl)cc(Cl)cc2[nH]1 | 0.72 µM (≈ 0.249 µg/mL) | – |
| C[C@@H](NC(=O)c1cc2c(Cl)cc(Cl)cc2[nH]1)C1CCCCC1 | 5.9 µM (≈ 2 µg/mL) | – |
